Test results as given in ChEMBL document CHEMBL5303300, “EUbOPEN Chemogenomics Library - Multiplex” (2023).
Values joined by “and” are separate entries in the source; they are usually repeats but may differ in a detail not shown here. Equal values may be shown once.

What was measured:
[1] = system: Fibroblast; experiment: Multiplex assay against human fibroblast; type: toxicity, cell-based; conditions: number of replicates 2
Procedure, shortened: (§1)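 Cells were classed with CellPathfinder machine-learning gating, first as Hoechst high-intensity objects or normal cells, then (normal cells) as healthy, pyknosed or fragmented nuclei, and finally (pyknosed cells) as mitotic or apoptotic. Staining of live cells at seeding used Hoechst33342, BioTracker Green Microtubule Cytoskeleton Dye, MitoTracker Red and Annexin V Alexa Fluor 680, with imaging on a CQ1 microscope at 37°C and 5% CO2 after compound addition. Tubulin, mitochondrial-mass and membrane-permeability phenotypes are per cents of healthy-nucleus cells.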

[2] = system: HEK-293T; experiment: Multiplex assay against HEK293T; type: toxicity, cell-based; conditions: human, number of replicates 2; procedure, shortened: as §1
[3] = 24 h, 10 µM, compound concentration 10 uM
[4] = 48 h, 1 µM, compound concentration 1 uM
[5] = 48 h, 10 µM, compound concentration 10 uM
[6] = 12 h, 1 µM, compound concentration 1 uM
[7] = 12 h, 10 µM, compound concentration 10 uM
[8] = 24 h, 1 µM, compound concentration 1 uM

COc1cc(N2CCN(C)CC2)ccc1Nc1ncc2c(n1)N(C)c1ccccc1C(=O)N2CC(F)(F)F
Population Mitochondria Different-Phenotype (%) [1, 3]: 27% and 34% | Population Mitotic Cells (%) [1, 3]: 37% and 55% | Population Normal (%) [1, 3]: 94% and 100% | Population Pyknosed Nuclei (%) [1, 3]: 10% and 15% | Population Tubulin-Different-Phenotype (%) [1, 3]: 69% and 78% | Total Cell Count [1, 3]: 294 and 218 | Population Apoptotic (%) [1, 4]: 70% and 45% | Population Fragmented Nuclei (%) [1, 4]: 23% and 16% | Population Healthy Nuclei (%) [1, 4]: 72% and 77% | Population Hoechst High Intensity Objects (%) [1, 4]: 0% | Population Membrane Permeable-Phenotype (%) [1, 4]: 2% and 1% | Population Mitochondria Different-Phenotype (%) [1, 4]: 1% | Population Mitotic Cells (%) [1, 4]: 30% and 55% | Population Normal (%) [1, 4]: 100% and 99% | Population Pyknosed Nuclei (%) [1, 4]: 4% and 6% | Population Tubulin-Different-Phenotype (%) [1, 4]: 17% and 10% | Total Cell Count [1, 4]: 249 and 315 | Population Apoptotic (%) [1, 5]: 76% and 79% | Population Fragmented Nuclei (%) [1, 5]: 42% and 17% | Population Healthy Nuclei (%) [1, 5]: 50% and 72% | Population Hoechst High Intensity Objects (%) [1, 5]: 4% and 1% | Population Membrane Permeable-Phenotype (%) [1, 5]: 0% and 4% | Population Mitochondria Different-Phenotype (%) [1, 5]: 28% and 18% | Population Mitotic Cells (%) [1, 5]: 23% and 20% | Population Normal (%) [1, 5]: 95% and 98% | Population Pyknosed Nuclei (%) [1, 5]: 7% and 10% | Population Tubulin-Different-Phenotype (%) [1, 5]: 68% and 71% | Total Cell Count [1, 5]: 288 and 232 | Population Apoptotic (%) [2, 6]: 31% and 35% | Population Fragmented Nuclei (%) [2, 6]: 3% and 2% | Population Healthy Nuclei (%) [2, 6]: 87% and 86% | Population Hoechst High Intensity Objects (%) [2, 6]: 5% and 6% | Population Membrane Permeable-Phenotype (%) [2, 6]: 3% | Population Mitochondria Different-Phenotype (%) [2, 6]: 20% and 16% | Population Mitotic Cells (%) [2, 6]: 68% and 64% | Population Normal (%) [2, 6]: 94% and 93% | Population Pyknosed Nuclei (%) [2, 6]: 9% and 10% | Population Tubulin-Different-Phenotype (%) [2, 6]: 86% and 78% | Total Cell Count [2, 6]: 866 and 792 | Population Apoptotic (%) [2, 7]: 55% and 51% | Population Fragmented Nuclei (%) [2, 7]: 1% and 3% | Population Healthy Nuclei (%) [2, 7]: 81% and 83% | Population Hoechst High Intensity Objects (%) [2, 7]: 13% and 12% | Population Membrane Permeable-Phenotype (%) [2, 7]: 5% and 4% | Population Mitochondria Different-Phenotype (%) [2, 7]: 49% and 52% | Population Mitotic Cells (%) [2, 7]: 44% and 48% | Population Normal (%) [2, 7]: 86% and 87% | Population Pyknosed Nuclei (%) [2, 7]: 16% and 13% | Population Tubulin-Different-Phenotype (%) [2, 7]: 95% | Total Cell Count [2, 7]: 412 and 483 | Population Apoptotic (%) [2, 8]: 27% and 32% | Population Fragmented Nuclei (%) [2, 8]: 3% and 5% | Population Healthy Nuclei (%) [2, 8]: 90% and 86% | Population Hoechst High Intensity Objects (%) [2, 8]: 7% | Population Membrane Permeable-Phenotype (%) [2, 8]: 2% | Population Mitochondria Different-Phenotype (%) [2, 8]: 8% and 9% | Population Mitotic Cells (%) [2, 8]: 72% and 67% | Population Normal (%) [2, 8]: 92% | Population Pyknosed Nuclei (%) [2, 8]: 5% and 7% | Population Tubulin-Different-Phenotype (%) [2, 8]: 68% | Total Cell Count [2, 8]: 1356 and 1127 | Population Apoptotic (%) [2, 3]: 42% and 49% | Population Fragmented Nuclei (%) [2, 3]: 3% and 4% | Population Healthy Nuclei (%) [2, 3]: 80% and 83% | Population Hoechst High Intensity Objects (%) [2, 3]: 6% and 11% | Population Membrane Permeable-Phenotype (%) [2, 3]: 2% and 1% | Population Mitochondria Different-Phenotype (%) [2, 3]: 60% and 59% | Population Mitotic Cells (%) [2, 3]: 57% and 50% | Population Normal (%) [2, 3]: 93% and 88% | Population Pyknosed Nuclei (%) [2, 3]: 16% and 12% | Population Tubulin-Different-Phenotype (%) [2, 3]: 95% | Total Cell Count [2, 3]: 451 and 561 | Population Fragmented Nuclei (%) [2, 4]: 10% and 14% | Population Healthy Nuclei (%) [2, 4]: 86% and 82% | Population Hoechst High Intensity Objects (%) [2, 4]: 11% and 10% | Population Membrane Permeable-Phenotype (%) [2, 4]: 4% and 6% | Population Mitochondria Different-Phenotype (%) [2, 4]: 2% and 0% | Population Mitotic Cells (%) [2, 4]: 82% and 95% | Population Normal (%) [2, 4]: 88% and 89% | Population Pyknosed Nuclei (%) [2, 4]: 3% | Population Tubulin-Different-Phenotype (%) [2, 4]: 51% and 48% | Total Cell Count [2, 4]: 2136 and 2988 | Population Apoptotic (%) [2, 5]: 50% and 55% | Population Fragmented Nuclei (%) [2, 5]: 4% and 5% | Population Healthy Nuclei (%) [2, 5]: 79% and 83% | Population Hoechst High Intensity Objects (%) [2, 5]: 8% and 11% | Population Membrane Permeable-Phenotype (%) [2, 5]: 7% and 11% | Population Mitochondria Different-Phenotype (%) [2, 5]: 37% and 31% | Population Mitotic Cells (%) [2, 5]: 50% and 44% | Population Normal (%) [2, 5]: 91% and 88% | Population Pyknosed Nuclei (%) [2, 5]: 15% and 11% | Population Tubulin-Different-Phenotype (%) [2, 5]: 91% and 94% | Total Cell Count [2, 5]: 580 and 656
